# V1R ag counter = V1a receptor agonism, counter-screen for OXTR agonists; P37288; actives 0.25% (n = 320,000); CHO-V1R cells, Fluo-8 calcium fluorescence, agonist mode; 0% DMSO, 100% 3 nM vasopressin; activation, % at 3 µM;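 active = activation above the mean activation of all tested compounds plus 3 SD, per screening run, cut at about 20% in these data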;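 note: signal is peak over basal fluorescence ratio across a 100 second FLIPR read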
# OXTR potentiate = human OXTR potentiation; CHO-OTR cells, Fluo-8 calcium fluorescence, potentiator mode; 0% = oxytocin EC15, 100% = EC100; P30559; activation, % at 3 µM; actives 0.061% (n = 320,000);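 active = activation above that plate's cutoff, the mean activation of tested compounds plus 3 SD, cut at about 6.6% in these data, passing the limit was not always enough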;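 note: 100% uses oxytocin at 75 nM as the full agonist control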
#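 System: human OTR in CHO cells; Also added: sub-maximal oxytocin, roughly EC15; Timing: compound 6 min at room temperature before oxytocin, 100 s read; Technique: Fluo-8 intracellular calcium fluorescence, ex 470-495, em 515-575 nm; Controls: oxytocin EC15 low and EC100 high; Replication: singlicate.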
# OXTR ag = human OXTR agonism | CHO-OTR cells, Fluo-8 calcium fluorescence; normalized: DMSO 0%, oxytocin 100% | activation, % at 3 µM | actives 0.32% (n = 320,000) | AID 2435;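 active = activation above the mean of all tested compounds plus 3 SD, cutoff set per screening run, cut at about 20% in these data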;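 note: peak over basal fluorescence ratio from a 100 s FLIPR kinetic read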
# zfTRPN1 agonist = zebrafish TRPN1 (NompC) channel agonism; HEK293 zebrafish TRPN1-YFP, Fluo-8 calcium fluorescence; 100% = response to 87 µM carbachol; activation, % at 3 µM; actives 0.18% (n = 220,000); AID 1424;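 active = activation above its plate's cutoff, the mean activation of test wells on that plate plus 3 SD, cut at about 19% in these data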;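 note: 0% = DMSO alone and 100% = 87 µM carbachol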
#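 Material: zebrafish TRPN1-YFP in HEK293 cells; Doses: single test compound dose, 3 µM nominal, 0.3% DMSO; Timing: dye loading 1 h at 37 °C, then 30 min room temperature; Technique: intracellular calcium fluorescence with Fluo-8; Benchmarks: high carbachol 87 µM, low DMSO alone.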
# TRPML3 agonist = human mucolipin-3 channel agonism; Q8TDD5; HEK293 TRPML3-YFP, Fluo-8 calcium fluorescence; 100% = the carbachol control signal; activation, % at 3 µM; actives 0.29% (n = 220,000); AID 1448;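 active = activation above its plate's cutoff, the mean activation of the plate's test wells plus 3 SD, cut at about 12% in these data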;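 note: 0% = DMSO only wells and 100% = carbachol wells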
# Target sequence (Q8TDD5 whole entry, looked up): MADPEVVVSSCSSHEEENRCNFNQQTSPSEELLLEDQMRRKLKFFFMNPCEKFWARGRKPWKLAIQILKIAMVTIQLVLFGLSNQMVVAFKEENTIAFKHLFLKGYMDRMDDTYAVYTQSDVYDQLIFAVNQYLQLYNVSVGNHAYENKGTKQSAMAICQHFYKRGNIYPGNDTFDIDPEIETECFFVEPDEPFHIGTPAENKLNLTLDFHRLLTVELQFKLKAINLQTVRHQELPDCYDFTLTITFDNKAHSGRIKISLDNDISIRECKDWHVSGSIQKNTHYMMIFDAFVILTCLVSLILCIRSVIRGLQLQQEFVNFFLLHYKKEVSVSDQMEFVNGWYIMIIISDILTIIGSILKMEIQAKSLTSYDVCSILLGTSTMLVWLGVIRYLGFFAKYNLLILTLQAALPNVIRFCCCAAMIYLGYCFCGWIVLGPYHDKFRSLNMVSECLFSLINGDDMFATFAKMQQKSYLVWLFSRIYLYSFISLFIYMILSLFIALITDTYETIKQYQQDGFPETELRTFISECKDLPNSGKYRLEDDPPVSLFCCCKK
#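 Material: HEK293 cells stably carrying human TRPML3-YFP; compound dosing: single dose, 3 µM final nominal compound, 0.3% DMSO final; incubation: 1-h 37 °C dye load, 5-s basal, 120-s post-compound reads; technique: Fluo-8 intracellular calcium fluorescence, excitation 470-495 nm, emission 515-575 nm; read-out basis: percent activation from peak-to-basal fluorescence ratio, scaled between DMSO and carbachol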
# * marks the source's active call; other numbers are inactive results; nt = not tested or not shown. An excerpt weighted towards active compounds, which were near 0.58% of everything screened.
SMILES,V1R ag counter,OXTR potentiate,OXTR ag,zfTRPN1 agonist,TRPML3 agonist
Cc1ccc(C2c3c(C)nn(-c4ccc([N+](=O)[O-])cc4)c3N=C3C(=O)Nc4ccccc4N32)cc1 (configuration not stated),0,-11,-2,26*,33*
O=C(Nc1ccc(S(=O)(=O)Nc2ccccc2)cc1)c1ccc(CN2CCOCC2)cc1,10,-16,9,20*,7
CN(C)c1ccc(/C=C(/C#N)C(=O)NCc2ccccc2)o1,23*,-11,20*,20*,20*
COc1ccccc1N1C(=O)c2cccc3c(C(=O)O)ccc(c23)C1=O,0,5,2,-1,0
O=C1c2cccc3c(N4CCCCC4)ccc(c23)C(=O)N1c1ccccn1,40*,-30,42*,7,6
Cc1ccc(S(=O)(=O)N2CCC(=O)N(C(COCc3ccc(Cl)cc3)C(C)C)CC2)cc1 (configuration not stated),1,-9,-2,-1,14*
CCCCNC(=S)Nc1ccc([N+](=O)[O-])cc1,8,-16,10,21*,11
CCN(CC)c1ccc(/C=C(\C#N)c2nc(-c3cccs3)c(NC(C)=O)s2)cc1,nt,nt,nt,22*,29*
Cc1ccc(/C=C2\CCC3=C2OC(N)=C(C#N)C3c2ccc(C)cc2)cc1 (configuration not stated),43*,-24,23*,14,7
CCCCCCCCCCOC(=O)Cn1c(COc2ccc(Cl)cc2)[n+](C)c2ccccc21,18,-11,17,nt,nt
CC(C)c1cc(=O)oc2c3c4c(cc12)CCCN4CCC3,-1,-4,-1,0,0
Cc1ccc(NC(=O)Nc2cccc([N+](=O)[O-])c2)cc1F,8,-13,16,23*,12*
Cc1ccc(C(=O)NC(=S)NNC(=O)c2ccccc2[N+](=O)[O-])cc1,1,-7,2,0,0
CCC1(c2ccc(F)cc2)NC(=O)N(CC(=O)Nc2cccnc2Cl)C1=O (configuration not stated),30*,-18,23*,nt,nt
CCCC(C)C(=O)Nc1ncc(S(=O)(=O)c2ccc([N+](=O)[O-])cc2)s1 (configuration not stated),46*,-12,22*,nt,nt
O=C(COC(=O)c1ccc([N+](=O)[O-])cc1Cl)Nc1cccnc1Cl,0,-2,-1,nt,nt
Cc1ccc(C2C(C#N)=C(N)Oc3cc(N)ccc32)cc1 (configuration not stated),3,-1,1,nt,nt
CN(/N=C/c1cc(Cl)ccc1O)C1=NS(=O)(=O)c2ccccc21,6,-16,6,nt,nt
CCCN1C(=O)c2cccc3c(N4CCCCC4)ccc(c23)C1=O,3,-4,5,23*,7
Cc1ccc(Nc2cc(C)nc3nc(C)nn23)cc1,-1,12*,-2,-1,0
Cc1csc(N/N=C/c2ccc([N+](=O)[O-])cc2)n1,1,-3,1,nt,nt
CN(CCOc1ccccc1)CC(=O)Nc1ccc(S(=O)(=O)N2CCCC2)cc1,2,-1,1,2,1
CC(=O)N1C(=O)C(=C2C=C(C)OC(C)=C2)c2ccccc21,-2,2,-2,26*,0
c1ccc(CNc2ncnc3c2cnn3Cc2ccccc2)cc1,21*,-13,25*,6,2
Cc1ccc(SC[C@H](C)CN2CC[C@H](C(C)(C)C)CCC2=O)cc1,-2,-2,-2,nt,nt
SMILES,V1R ag counter,OXTR potentiate,OXTR ag,zfTRPN1 agonist,TRPML3 agonist
CC(=O)Nc1ccc(S(=O)(=O)N(C)CC(=O)N/N=C/c2cccs2)cc1,0,-8,0,nt,nt
COC(=O)C1=C(C)N(Cc2ccccc2)C(=O)N[C@H]1c1cccc(C(F)(F)F)c1,2,-17,-1,nt,nt
Cc1ccc(N2C(=O)c3ccc(C(=O)N4CCN(c5ccc(C)c(C)c5)CC4)cc3C2=O)cc1,0,-3,0,-1,1
CCOC(=O)NC(=O)/C(C#N)=C\Nc1sccc1C(=O)OC,53*,-8,57*,22*,18*
CC(C)C1Oc2ccccc2N(CC(=O)N(Cc2ccncc2)Cc2ccco2)C1=O (configuration not stated),-1,-5,-1,1,-1
COC(=O)C1=C(C)N(Cc2ccccc2)C(=NCC(C)C)N[C@H]1c1cccc(C(F)(F)F)c1,3,-10,14,nt,nt
Fc1ccc(-[n+]2nc(Nc3ccccc3)sc2-c2c(Cl)cccc2Cl)cc1,25*,-22,23*,nt,nt
COc1ccc(CNC(=O)C(c2ccc(C)o2)N(Cc2cccs2)C(=O)Cc2cccs2)cc1 (configuration not stated),7,-19,5,-1,0
COc1ccc(C(=O)NC(=S)NNC(=O)c2ccccc2C)cc1,60*,-22,58*,nt,nt
C=CCN1C(=O)/C(=C/C=C2/N(CC)c3ccc(S(=O)(=O)N(C)C)cc3N2CC)SC1=S,26*,-20,30*,11,4
CCOc1ccc(-c2c(C(=O)N/N=C(\C)c3cccs3)nnn2-c2nonc2N)cc1,11,-6,4,nt,nt
CC(=O)Nc1ccc(OCC(O)Cn2c3ccccc3c3ccccc32)cc1 (configuration not stated),20,-16,17,8,3
O=C1CCCN1C(=O)CSc1ccc2ccccc2n1,6,5,0,nt,nt
O=C(C[C@H]1C/C=C\CC[C@H](Cc2ccc(F)cc2)C(=O)O[C@@H](c2ccccc2)CNC1=O)N[C@H](CO)Cc1ccccc1,52*,-9,33*,nt,nt
CC(=O)OC1CC(c2cc(C(C)(C)C)c(O)c(C(C)(C)C)c2)=NO1 (configuration not stated),-1,3,-2,-2,0
CCc1ccc(Nc2n[n+](-c3ccccc3)c(-c3c(Cl)cccc3Cl)s2)cc1,64*,-20,48*,nt,nt
Cc1ccc(S(=O)(=O)N/N=C/c2ccc(OC3CSC3)cc2)cc1,40*,-29,24*,20*,13*
CCCCc1ccc(N/C(N)=N/c2nc(C)cc(C)n2)cc1,62*,-20,58*,109*,80*
O=C(OCCN1C(=O)c2cccc3c(N4CCOCC4)ccc(c23)C1=O)c1cc(Cl)cc(Cl)c1,nt,nt,nt,4,2
CCCOc1ccc(-c2c(C(=O)N/N=C/c3ccc(C)o3)nnn2-c2nonc2N)cc1,4,-1,-1,nt,nt
